Bioassay records (PubChem)
In the library only some 5.4% were active in any assay of this set; here they are far more common.
Ecoli WT expand: blocks growth of wild type E. coli BW25113; OD600 absorbance; growth inhibition, % at 100 µM; 98,000 tested, 0.15% active; AID 710;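 active = growth inhibition above about 50% at one test dose, limit read from the data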;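 also: growth measured after 20 h incubation at 37 °C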
tolC growth inh: E. coli tolC mutant growth inhibition. E. coli BW25113 tolC mutant growth, OD615. growth inhibition, % at 10 µM (by protocol). 65,000 tested, 2.2% active;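 active = growth inhibition at or above a cutoff equal to the mean over every tested compound plus 3 SD, cut at about 60% in these data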;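 also: growth measured after 20 h incubation at 37 °C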
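Assay system: tolC-deleted E. coli BW25113. Medium: kanamycin-containing LB broth (50 µg/mL). Dosing: 10 µM final, single dose. Timing: bacterial growth with compound for 20 h at 37 °C. Detection: A615 absorbance measurement. Read-out basis: growth inhibition in percent.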
PostGolgi yeast: growth inhibition of a yeast mutant, post-Golgi transport screen; inhibition, % at 10 µM; post-Golgi transport phenotypic cell assay; 98,000 tested, 0.9% active;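 also: yeast cells grown in 1536-well plates; yeast grown about 18 h at 30C before absorbance read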
HePTP inhibitor: human HePTP phosphatase inhibition. P35236. recombinant HePTP phosphatase activity, OD absorbance. inhibition, % at 20 µM. 110,000 tested, 0.64% active. AID 521; in the data active = inhibition above about 50%;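 also: plate controls were vehicle for no effect and reference inhibitor for full effect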
PLAP act: activates human placental alkaline phosphatase; activation fold at 20 µM; purified PLAP enzyme, luminescent substrate read-out; hits give high values; P05187; 96,000 tested, 1.2% active; in the data active = activation fold above about 2
Target sequence (P05187 whole entry, looked up): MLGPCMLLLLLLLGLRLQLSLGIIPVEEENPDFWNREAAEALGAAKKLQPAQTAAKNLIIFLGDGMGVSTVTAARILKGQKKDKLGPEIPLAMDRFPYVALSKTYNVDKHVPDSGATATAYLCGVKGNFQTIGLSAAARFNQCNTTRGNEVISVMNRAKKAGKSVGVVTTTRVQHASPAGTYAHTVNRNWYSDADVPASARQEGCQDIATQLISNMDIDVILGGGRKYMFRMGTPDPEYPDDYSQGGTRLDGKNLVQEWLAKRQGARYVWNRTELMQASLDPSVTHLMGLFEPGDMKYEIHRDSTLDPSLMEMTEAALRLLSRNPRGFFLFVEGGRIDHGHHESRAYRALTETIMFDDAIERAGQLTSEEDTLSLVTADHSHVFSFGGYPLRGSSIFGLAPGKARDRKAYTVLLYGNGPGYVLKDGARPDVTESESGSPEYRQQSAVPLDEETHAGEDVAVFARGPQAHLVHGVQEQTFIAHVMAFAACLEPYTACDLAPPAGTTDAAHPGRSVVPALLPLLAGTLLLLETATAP
PostGolgi ctrl: growth of the yeast control strain, post-Golgi counter-screen; efflux-deficient yeast background strain, growth absorbance A615, 16 h; inhibition, % at 10 µM; 98,000 tested, 5% active; AID 738
Starred values were filed as active, the others as inactive; · = no result shown. Rule as the data show it, unless noted: active = inhibition above about 30%; inactive = the rest.

SMILES	Ecoli WT expand	tolC growth inh	PostGolgi yeast	HePTP inhibitor	PLAP act	PostGolgi ctrl
CN(C)S(=O)(=O)N(CC(=O)Nc1ccccc1C(F)(F)F)c1ccccc1	7	-3	12	5	1.2	-4
COc1cc(OC)c(OC)cc1/C=N/n1c(C)nnc1C	-4	-15	14	5	1	9
COc1ccc2c(c1)-c1c(ssc1=S)C(C)(C)N2C(=O)CSC1=NCCS1	-17	·	-6	·	1	16
CC(C)N(CCc1ccncc1)C(=O)Nc1ccc(Cl)c(Cl)c1	8	35	91*	3	0.8	90*
Cc1ccc(-c2cc(C(=O)Nc3c(C#N)cnn3C)no2)cc1	-12	-17	2	-4	1.2	7
COc1cccc(Cn2c(Oc3cccc(C)c3)nc3c2c(=O)n(C)c(=O)n3C)c1	-25	84*	9	2	1.3	30
COCC(=O)NCc1nc2ccccc2n1Cc1ccccc1F	0	6	12	5	1.1	8
COc1cnn(-c2ccc(C)cc2)c(=O)c1SCc1ccccc1	5	·	4	·	0.9	4
O=C(CSc1nc(-c2ccccc2)c(-c2ccccc2)o1)N1CCOCC1	6	28	0	8	1.2	22
O=C(CCCN1C(=O)/C(=C/c2cccc(Br)c2)SC1=S)NCCCN1CCOCC1	·	·	·	-4	·	·
Cc1ccc(C2NC(=O)c3c(sc4c3CCN(C)C4)N2)o1 (stereo unspecified)	-5	-15	32*	-4	1.1	-1
CCOc1cccc(-c2nnc3n2N=C(c2cc(OC)ccc2OC)CS3)c1	3	22	-1	-9	·	58*
COCCn1c(C2CCCCC2)nc2sc3ccccc3c(=O)c2c1=O	-7	19	39*	-2	1.4	85*
O=C(Nc1nnc(-c2ccccc2Cl)o1)c1ccc(S(=O)(=O)N2CCCCCC2)cc1	-3	100*	8	-2	1.9	8
COc1cccc(NC2c3ccccc3C(=O)N2Cc2ccco2)c1 (stereo unspecified)	1	4	-4	7	1	9
O=C(Nc1nc(-c2ccccc2Cl)cs1)c1cccnc1	4	·	-3	·	0.9	5
Nc1nc(SCc2nc3scc(-c4cccs4)c3c(=O)[nH]2)n[nH]1	1	8	8	-4	2.5*	0
Cc1ccc(C)c(NC(=S)NNC(=O)c2ccc(Br)o2)c1	4	·	-25	·	2.3*	28
COCCN(CCOC)C(=O)c1cc2sc3ccccc3c2s1	8	17	-10	0	1.5	1
O=C1CCCN1CCCNc1ncnc2c1cnn2-c1ccc(Cl)cc1	1	9	-3	11	1.4	38*
C=CCn1c(C)cc(C(=O)CSc2nc3ccccc3c(=O)[nH]2)c1C	3	0	25	1	1.2	89*
Clc1ccc2[nH]c3c(c2c1)CCc1cn[nH]c1-3	78*	100*	74*	6	1.1	57*
CCN1CCN(CCCNc2ncnc3nc[nH]c23)CC1	2	3	-10	1	1.2	-1
CCOC(=O)C1=C(C)NC(C)=C(C(=O)OCC)C1c1cccs1	·	·	·	-9	·	·
Cc1ccc(-n2nc(C(=O)N3CCN(C)CC3)c3c4ccccc4n(C)c3c2=O)cc1	·	-10	·	11	·	·
SMILES	Ecoli WT expand	tolC growth inh	PostGolgi yeast	HePTP inhibitor	PLAP act	PostGolgi ctrl
O=C1CC(SC(=Nc2ccccc2)Nc2ccccc2)C(=O)N1c1cccc(Cl)c1 (stereo unspecified)	-9	·	5	·	0.9	33*
CCOc1ccc(N(CC(=O)NCc2ccncc2)S(=O)(=O)c2ccccc2)cc1	·	·	·	-6	·	·
O/N=C(\c1ccc(Cl)cc1)c1cc2ccccc2o1	-3	98*	15	4	1	34*
O=C(Nc1nc(-c2cc(Cl)sc2Cl)cs1)c1cccs1	-12	100*	14	-2	0.9	14
CCC(C)(C(=O)NC1CCCCC1)N(Cc1cccs1)C(=O)Cc1cccs1 (stereo unspecified)	-4	·	1	·	1	24
CC(NC(=O)C(Cc1ccccc1)N1C(=O)C2C3CCC(C3)C2C1=O)c1ccccc1 (stereo unspecified)	-6	·	-1	·	1.1	32*
Cc1ccc(C(=O)c2cn[nH]c2-c2cc(Cl)ccc2O)cc1	16	13	0	·	2.3*	38*
O=C(Nc1ccc(I)cc1Cl)c1cccc(Cl)c1	·	·	·	0	·	·
Cc1ccc(Cl)cc1N1CCN(C(=O)c2cc3c(=O)n(C)c4ccccc4c3n2C)CC1	-3	17	-8	13	1.6	45*
Cc1nn2c(c1-c1ccc(Cl)cc1)N=C(c1ccco1)CC2c1ccccc1 (stereo unspecified)	-7	·	23	·	1.3	35*
CCOC(=O)c1cc2oc(C)cc2n1CC(=O)OC1CCCCC1	6	74*	-7	6	1	12
Cn1c(=O)n(Cc2ccc(F)cc2)c(=O)c2c1nc1n2CCCN1Cc1ccccc1	-8	13	2	8	1.6	45*
Cc1cccc(-n2ncc3c(N)ncnc32)c1	-8	12	2	7	0.9	2
COc1cccc2sc(Nc3nnc(-c4cccs4)o3)nc12	-2	-20	-3	6	1	-4
CCOc1ccc(NS(=O)(=O)c2ccc3[nH]cc(C(=O)NC(C)CC)c(=O)c3c2)cc1 (stereo unspecified)	-1	100*	8	-11	·	2
COc1ccc(N2C(=O)/C(=C/c3ccc(I)o3)SC2=S)cc1	·	·	·	15	·	·
Brc1ccccc1OCCCn1cnc2ccccc21	11	·	0	·	1	30*
COc1ccc(CN(C(=O)CNC(=O)c2ccco2)C(C(=O)NC2CCCC2)c2ccco2)cc1 (stereo unspecified)	1	-3	-9	-2	0.9	39*
COc1ccc(N(CC(=O)Nc2nc3ccc(C)cc3s2)S(=O)(=O)c2c(C)nn(C)c2C)cc1	-5	60	-1	-4	1.5	32*
COc1ccc(-n2c(SCC(=O)NNC(=O)c3ccccc3C)nnc2-c2ccncc2)cc1	6	·	0	·	2.1*	-5
Cn1nc(-c2ccc(Cl)cc2)c2cc(C(=O)N3CCN(c4ccccc4)CC3)sc21	-8	23	-4	-5	1.3	7
O=S(=O)(Nc1ccc(N2CCCCC2)cc1)c1cccc2cccnc12	-8	5	1	4	0.8	38*
O=C1C(C=NCc2cccnc2)=C(O)c2ccccc21	2	-7	-8	8	1.1	40*
COc1cccc(/C=N/Nc2snc(SC)c2C#N)c1	-12	·	0	·	0.9	5
CC1CCC/C(=C(\C#N)c2nc(-c3cc4ccccc4oc3=O)cs2)C1 (stereo unspecified)	·	·	·	10	·	·
Cc1cc(C(=O)CSc2n[nH]c(-c3ccccc3F)n2)c(C)n1Cc1cccs1	-22	·	1	·	1.5	33*
Cc1cc(Cl)ccc1N(CC(=O)N=Nc1c(O)[nH]c2ccccc12)S(C)(=O)=O	-5	·	4	·	2.1*	10
